Reference: paper PMC12279052 (RSC Advances, 2025)

Columns and labels:
[1] = Density measurement, apparent molar volume at infinite dilution in water; assay type: physicochemical; details: aqueous solution
How it was run: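 Solution density was measured with a vibrating-tube densitometer calibrated with dry air and double-distilled water, with Peltier temperature control at ±0.01 K and density uncertainty 2.0 × 10−4 g cm−3. Apparent molar volumes were computed versus molality. Infinite-dilution values came from the Redlich–Mayer equation with empirical parameters Sv and Bv.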

[2] = tested on: Candida albicans ATCC10231; assay: Antimicrobial activity, broth dilution MIC; assay type: cell-based; details: C. albicans, n = 3
[3] = Aggregation in water by electrical conductivity; assay type: physicochemical; details: for cmc: conductivity, water; for ionization degree α: micelle (cmc); for ΔG^0m / ΔH^0m / ΔS^0m / −TΔS^0m: micellization (cmc)
How it was run: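 Conductivity of aqueous test compound solutions was measured with a digital conductivity meter and electrode, calibrated against standard KCl, with a thermostat holding ±0.02 K and ±3% relative uncertainty. cmc and cac were taken from the break points, found by fitting the Aguiar equation. α came from the ratio of post- to pre-transition slopes (A2/A1), and micellization thermodynamic functions from the mass action model.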

[4] = tested on: Escherichia coli ATCC25922; assay: Antibacterial activity, broth dilution MIC; assay type: cell-based; details: E. coli, n = 3
[5] = Conductivity in low concentration region; assay type: physicochemical; details: in water
How it was run: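 Conductivity of aqueous test compound solutions was measured at each temperature in double-distilled deionized water (0.8 − 1.0 × 10−4 S m−1 at 298.15 K). The digital meter and electrode were calibrated with standard KCl, and the thermostat held ±0.02 K; relative standard uncertainty was ±3%.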

[6] = Octanol–water partition coefficient, shake-flask method; assay type: physicochemical
How it was run: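 Shake-flask partitioning was run at 25 and 37 °C in water, SGF (pH 1.2), SIF (pH 6.8) or SBF (pH 7.4). Fluids were prepared per USP without enzyme and pre-saturated with n-octanol (24 h shaking, 24 h separation). Test compound in buffer-saturated octanol (5 mL) was shaken 24 h with 5 mL octanol-saturated buffer, then centrifuged 10 min. The octanol phase was read by UV at 200 nm, and log Ko/w = log Co/(C−Co).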

[7] = tested on: human lung cancer cell line A549; assay: Cell toxicity assay, MTT; assay type: cell-based; details: A549, MTT, 24 h, n = 3
[8] = tested on: Cutibacterium acnes ATCC6919; assay: Antibacterial activity, broth dilution MIC; assay type: cell-based; details: C. acnes, n = 3
[9] = Thermal stability by TG/DTG; assay type: physicochemical; details: first decomposition process, 10 K min^−1, argon
How it was run: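 Simultaneous thermal analysis ran from 30–500 °C at 10 K min−1 on 3–5 mg sample in an Al2O3 crucible, with α-Al2O3 as reference. Argon served as protective gas at 20 mL min−1 and as purge gas at 60 mL min−1.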

[10] = tested on: human hepatocellular carcinoma cell line HepG2; assay: Cell toxicity assay, MTT; assay type: cell-based; details: HepG2, MTT, 24 h, n = 3
[11] = tested on: Staphylococcus aureus ATCC29213; assay: Antibacterial activity, broth dilution MIC; assay type: cell-based; details: S. aureus, n = 3
[12] = Steady-state fluorescence with pyrene probe; assay type: physicochemical; details: 298.15 K
How it was run: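 Pyrene (1 μM) served as probe at 298.15 K. Excitation was 335 nm, emission 355–650 nm, slits 2.5 nm, 700 V, 240 nm min−1, in a 1 cm quartz cuvette. cmc came from a Boltzmann fit of I1/I3 (373/384 nm). For Nagg, test compound at 2.5 cmc was quenched with cetylpyridinium chloride at 0.2–1.0 × 10−4 mol dm−3, and Nagg was derived from linear ln(I0/I) versus [Q].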

CCCCCCCCC(=O)O.O=C1CCC[C@@H]2[C@H]3CCCN4CCC[C@@H](CN12)[C@@H]34 [[Mat][C9]]
Apparent molar volume at infinite dilution V^0 2,φ ([1]; 293.15 K): 353.45 ± 0.11 cm^3 mol^−1 | Apparent molar volume at infinite dilution V^0 2,φ ([1]; 298.15 K): 355.41 ± 0.17 cm^3 mol^−1 | Apparent molar volume at infinite dilution V^0 2,φ ([1]; 303.15 K): 357.32 ± 0.16 cm^3 mol^−1 | Apparent molar volume at infinite dilution V^0 2,φ ([1]; 308.15 K): 360.15 ± 0.14 cm^3 mol^−1 | MIC [2]: 0.96 mM | cmc ([3]; 293.15 K): 0.00449 mol/kg | cmc ([3]; 298.15 K): 0.00459 mol/kg | cmc ([3]; 303.15 K): 0.00467 mol/kg | cmc ([3]; 308.15 K): 0.00475 mol/kg | cmc ([3]; 313.15 K): 0.00483 mol/kg | ionization degree α ([3]; 293.15 K): 0.8848 | ionization degree α ([3]; 298.15 K): 0.8890 | ionization degree α ([3]; 303.15 K): 0.8957 | ionization degree α ([3]; 308.15 K): 0.8931 | ionization degree α ([3]; 313.15 K): 0.8922 | ΔG^0m ([3]; 293.15 K): -6.121 kcal/mol | ΔH^0m ([3]; 293.15 K): -0.805 kcal/mol | ΔS^0m ([3]; 293.15 K): 75.88 J mol^−1 K^−1 | −TΔS^0m ([3]; 293.15 K): -5.315 kcal/mol | ΔG^0m ([3]; 298.15 K): -6.188 kcal/mol | ΔH^0m ([3]; 298.15 K): -0.767 kcal/mol | ΔS^0m ([3]; 298.15 K): 76.06 J mol^−1 K^−1 | −TΔS^0m ([3]; 298.15 K): -5.421 kcal/mol | ΔG^0m ([3]; 303.15 K): -6.243 kcal/mol | ΔH^0m ([3]; 303.15 K): -0.727 kcal/mol | ΔS^0m ([3]; 303.15 K): 76.13 J mol^−1 K^−1 | −TΔS^0m ([3]; 303.15 K): -5.516 kcal/mol | ΔG^0m ([3]; 308.15 K): -6.348 kcal/mol | ΔH^0m ([3]; 308.15 K): -0.686 kcal/mol | ΔS^0m ([3]; 308.15 K): 76.88 J mol^−1 K^−1 | −TΔS^0m ([3]; 308.15 K): -5.662 kcal/mol | ΔG^0m ([3]; 313.15 K): -6.446 kcal/mol | ΔH^0m ([3]; 313.15 K): -0.643 kcal/mol | ΔS^0m ([3]; 313.15 K): 77.53 J mol^−1 K^−1 | −TΔS^0m ([3]; 313.15 K): -5.803 kcal/mol | MIC [4]: 30.7 mM | Association constant KA ([5]; 298.15 K): 6.74 ± 0.44 dm^3 mol^−1 | Limiting molar conductivity Λ0 ([5]; 298.15 K): 47.11 ± 0.02 S cm^2 mol^−1 | Association constant KA ([5]; 303.15 K): 4.14 ± 0.68 dm^3 mol^−1 | Limiting molar conductivity Λ0 ([5]; 303.15 K): 52.90 ± 0.04 S cm^2 mol^−1 | Association constant KA ([5]; 308.15 K): 1.72 ± 1.03 dm^3 mol^−1 | Limiting molar conductivity Λ0 ([5]; 308.15 K): 59.10 ± 0.07 S cm^2 mol^−1 | Log K o/w ([6]; pH = 1.2 (SGF), 25 °C): −0.33 | Log K o/w ([6]; pH = 1.2 (SGF), 37 °C): 0.14 | Log K o/w ([6]; pH = 6.8 (SIF), 25 °C): 0.02 | Log K o/w ([6]; pH = 6.8 (SIF), 37 °C): 0.34 | Log K o/w ([6]; pH = 7.0 (ultrapure water), 25 °C): 0.68 | Log K o/w ([6]; pH = 7.0 (ultrapure water), 37 °C): 0.81 | Log K o/w ([6]; pH = 7.4 (SBF), 25 °C): 0.96 | Log K o/w ([6]; pH = 7.4 (SBF), 37 °C): 1.12 | IC50 [7]: 3.15 mM | MIC [8]: 3.84 mM | T onset (onset decomposition temperature) [9]: 196.3 °C | IC50 [10]: 2.12 mM | MIC [11]: 7.7 mM | cmc ([12]; Fluorescence (pyrene I1/I3), water): 0.00461 mol/kg | N agg (aggregation number) ([12]; ST = 2.5 cmc, fluorescence quenching with CPC): 64
